Only some compounds are listed: those with a hit (about 3.5% of all), similar ones and a draw of the others.
MrgX1 antagonist = antagonists of human MrgX1 receptor | Q96LB2 | MRGX1-HEK293 calcium flux, Fluo-4, BAM8-22 antagonism; hits give low values | B-score at 10 µM | hit rate 1.3% among 310,000 | AID 588676;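 active = calcium-response B-score plate-corrected more than 3 library SD below zero, starting fluorescence within 5 deviations, no agonist response on first addition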;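 note: peak minus trough fluorescence over baseline after final BAM8-22 challenge near maximal dose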
Target sequence (Q96LB2 whole entry, looked up): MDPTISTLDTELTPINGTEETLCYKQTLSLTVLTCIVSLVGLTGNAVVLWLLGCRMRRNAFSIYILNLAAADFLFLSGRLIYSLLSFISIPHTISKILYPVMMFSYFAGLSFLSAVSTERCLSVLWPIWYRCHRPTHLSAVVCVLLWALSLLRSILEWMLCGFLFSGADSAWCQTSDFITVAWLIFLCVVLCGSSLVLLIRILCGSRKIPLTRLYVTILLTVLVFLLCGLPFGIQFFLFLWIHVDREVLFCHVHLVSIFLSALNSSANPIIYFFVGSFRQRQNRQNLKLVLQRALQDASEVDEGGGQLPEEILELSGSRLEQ
MrgX1 agonist = human MrgX1 receptor agonism, primary screen; B-score at 10 µM; hit rate 0.44% among 310,000; MrgX1-HEK293 cells, Fluo-4 calcium fluorescence, agonist mode; hits give high values; AID 588627;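 active = calcium response B-score plate-corrected fluorescence ratio at least 3 library SD, with starting fluorescence B-score inside 5 SD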
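Material: MrgX1-expressing HEK293 cells; input: 15,000 cells per well; doses: test compound given as first of three sequential additions; schedule: overnight plating before 1 h dye loading; technique: Fluo-4 NW calcium-flux fluorescence, kinetic read; evaluation: baseline-normalised fluorescence change ratio, B-scored; control set: plate-wise positive and negative controls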
RGS4 act = potentiators or activators of RGS4. B-score at 10 µM. hit rate 0.92% among 310,000. HEK293 M3R/inducible RGS4, carbachol calcium flux Fluo4; hits give low values;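 active = B-score of the integrated calcium signal more than 4 SD below the library mean, with starting fluorescence not abnormally high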;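 note: negative B-score means reduced calcium response which marks RGS4 activation or potentiation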
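Assay system: HEK293 FlpIn-TREx cells, stable M3R, doxycycline-inducible RGS4 / Probe or stimulus: carbachol, ECmax concentration / Times: overnight RGS4 induction, 30 min dye load 37 °C, 20 min compound RT / Signal: kinetic calcium fluorescence imaging with Fluo4-AM dye, 2 µM / Measure: Agonist-evoked peak-minus-minimum fluorescence over baseline, integrated ratio, B score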
MrgX1 allo act = allosterically activates human MrgX1 receptor signaling; Q96LB2; MrgX1-HEK293, Fluo-4 calcium flux, FDSS; hits give high values; B-score at 10 µM; hit rate 0.63% among 310,000; AID 588675;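 active = plate-corrected calcium response at least 3 library SD above typical, normal starting fluorescence, not activating the receptor alone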;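 note: compound read alongside a low EC10 to EC30 dose of BAM8-22 agonist; peak minus trough fluorescence over baseline measured at the second addition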
RGS4 inh = human RGS4 inhibition | HEK293 M3R/RGS4 inducible, Fluo-4 calcium flux; hits give high values; triggered by carbachol at its EC20 | B-score at 10 µM | hit rate 0.45% among 310,000 | AID 463165;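 active = B-score, a plate-corrected calcium signal, over three deviations above library mean, with baseline fluorescence within five deviations of library mean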;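 note: RGS4 expression induced by doxycycline in cells with stable M3 receptor; B-score is computed from the integrated fluorescence ratio over baseline after carbachol; higher B-score means a larger calcium signal and so more RGS4 inhibition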
Target sequence (P49798 whole entry, looked up): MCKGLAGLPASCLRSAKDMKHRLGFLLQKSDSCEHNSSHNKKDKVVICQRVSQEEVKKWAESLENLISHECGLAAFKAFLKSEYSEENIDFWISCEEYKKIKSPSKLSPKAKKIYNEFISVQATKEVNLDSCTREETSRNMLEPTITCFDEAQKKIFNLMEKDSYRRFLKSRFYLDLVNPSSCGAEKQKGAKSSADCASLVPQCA
* = called active by the depositor; i = inactive; nt = no result given.

SMILES | MrgX1 antagonist | MrgX1 agonist | RGS4 act | MrgX1 allo act | RGS4 inh
Nc1ccc2nc(-c3ccccc3)sc2c1 | i | i | i | i | i
CC(C)(C)c1ccc(Cn2nnc3c(=O)[nH]c(C4CCN(C(=O)c5ccco5)CC4)nc32)cc1 | nt | nt | i | nt | i
O=C(N=C1SC2CS(=O)(=O)CC2N1c1ccccc1C(F)(F)F)C1CCCO1 (stereo unspecified) | i | i | i | i | i
Cc1ccc(S(=O)(=O)CCC(=O)OCc2ccccc2F)cc1 | i | i | i | i | i
Cc1cc(/C=C2\SC(=S)NC2=O)c(C)n1-c1ccc(O)cc1 | i | 43* | i | i | i
CSc1ccc(/C=N/NC(=O)COc2ccc(Br)cc2Cl)cc1 | i | i | i | i | i
COC(=O)C1CN(C(=O)C(C)Oc2ccc(C(C)C)cc2)c2ccccc2O1 (stereo unspecified) | i | i | i | i | i
CCC(Sc1ncccc1C(=O)O)C(=O)N1CCCC1 (stereo unspecified) | i | i | i | i | i
CC(C)(C)N(Cc1ccccc1)C(=O)c1ccc(Cl)cc1[N+](=O)[O-] | i | i | -10* | i | i
CC(=O)NCC(=O)OCC(=O)c1ccc(Cl)cc1 | i | i | i | i | i
Cc1ccc(S(=O)(=O)Oc2ccccc2/C=C2/SC(=O)NC2=O)cc1 | i | 27* | i | i | i
O=C(CN(Cc1ccc(F)cc1)S(=O)(=O)c1ccc(S(=O)(=O)N2CCOCC2)cc1)Nc1ccccc1 | i | i | i | i | i
CCCN(C(=O)c1c(CC)noc1C)c1c(N)n(Cc2ccccc2)c(=O)[nH]c1=O | i | i | i | i | i
O=[N+]([O-])c1ccc(N2CCC(O)CC2)nc1 | i | i | i | i | i
O=C(O)CCCCCN1C(=O)/C(=C\c2cn(-c3ccccc3)nc2-c2cccs2)SC1=S | i | i | -7* | i | i
CCCCn1c(Cc2ccccc2)n[nH]c1=S | i | i | -7.4* | i | i
CC1CC(C)CN(C(=O)CSc2nc(Cc3cccs3)nc3ccccc23)C1 (stereo unspecified) | i | i | -7.1* | i | i
O=S(=O)(c1ccccc1)N1N=C(c2ccccc2)CC1c1ccccc1F (stereo unspecified) | i | i | i | i | i
O=C(Nc1ccccc1Cl)NC1(C(=O)NCC2CCCO2)CCCCC1 (stereo unspecified) | i | i | i | i | i
O=S(=O)([O-])C(c1ccccc1)[n+]1ccccc1 (stereo unspecified) | i | i | i | i | i
C=CCc1cccc2cc(C(=O)Nc3cccc(C(=O)O)c3)c(=O)oc12 | i | i | i | 7.6* | i
O=[N+]([O-])c1ccc(Cl)c(S(=O)(=O)Nc2ccc(-c3ccc(N4CCOCC4)nn3)cc2)c1 | i | i | i | i | i
COCCN(C(=S)Nc1cccc(C)c1)C(C)c1cccs1 (stereo unspecified) | i | i | i | i | i
CCc1cccc2c(C(=O)COC(=O)c3nn(C)c(=O)c4ccccc34)c[nH]c12 | i | i | -7.3* | i | i
C=CCOc1ccccc1CNCCCN1CCOCC1 | -7.3* | i | i | i | i
SMILES | MrgX1 antagonist | MrgX1 agonist | RGS4 act | MrgX1 allo act | RGS4 inh
O=C(Cc1ccccc1)NNC(=S)NC(=O)c1cccs1 | i | 60* | i | i | i
Cc1cc(NN)nc(Cc2ccccc2)n1 | i | i | i | i | i
Cc1ccc(C)c(NC(=O)/C(C#N)=C/c2ccc(Sc3nncn3C)c([N+](=O)[O-])c2)c1 | i | i | i | i | 6.2*
CCCCNc1c(-c2ccc(-c3ccc(C(C)=O)cc3)c(OC)c2)nc2cnccn12 | i | i | -11* | i | i
O=C(Nc1ccc(C(=O)N2CCN(c3ccccc3)CC2)cc1)C1=CSCCO1 | i | i | i | i | i
CCOC(=O)c1sc(N)c(C#N)c1COC(=O)CNC(=O)c1cc(OC)c(OC)c(OC)c1 | -6.6* | i | i | i | i
O=[N+]([O-])c1ccc2nc(NS(=O)(=O)c3ccc(Cl)cc3)sc2c1 | i | i | i | 11* | i
O=C(/C=C/c1ccco1)OCC1CCCN2CCCCC12 (stereo unspecified) | i | i | -7* | i | i
CCOC(=O)CSc1ccc(C(=O)NCCCN2CCOCC2)cc1[N+](=O)[O-] | i | i | -8.2* | i | i
O=C(Nc1ccc(Cl)cc1)Nc1ccc(N2CCCC2)c(S(=O)(=O)Nc2ccccc2Cl)c1 | -6* | i | i | i | i
COc1ccc(CCNC(=O)c2ccc3nc(-c4ccco4)c(-c4ccco4)nc3c2)cc1OC | -4.6* | i | nt | i | nt
O=C(N/N=C/c1cccc2nccnc12)c1ccncc1 | i | i | -8.3* | i | i
COc1ccccc1OCCn1cc(C(=O)c2ccco2)c2ccccc21 | i | i | -7.4* | i | i
c1ccc(CCN2CCN=C2Nc2ccccc2)cc1 | i | i | i | i | i
CC1CCCCN1CCNC(=O)c1ccc2c(c1)N(Cc1ccccc1F)C(=O)c1ccccc1S2=O (stereo unspecified) | i | i | -7.4* | i | i
CN(c1ncnc(N)c1[N+](=O)[O-])C1CCCCC1 | i | 27* | i | i | i
CC(=O)Nc1ccc(S(=O)(=O)NC(C)(C#N)C2CC2)cc1 (stereo unspecified) | i | i | i | i | i
CCS(=O)(=O)N1CCN(c2ccc(S(=O)(=O)N3CCOCC3)cc2)CC1 | i | i | i | i | i
CN=c1scc(-c2cccs2)n1/N=C/c1ccccc1O | i | i | i | 7.4* | i
CCN=C1SC(C(=O)Nc2ccc(Cl)c(Cl)c2)CC(=O)N1CC (stereo unspecified) | i | i | i | i | i
CCOc1ccc(-c2[nH]ncc2-c2ccc(Cl)cc2)c(O)c1 | -13* | i | i | 13* | i
COc1c(CC=C(C)C)cc(C2CC(=O)c3c(O)cc(O)cc3O2)c(CC=C(C)C)c1O (stereo unspecified) | i | i | -7.6* | i | i
